{"source": "ChEMBL document CHEMBL4017487", "about": "“Design and Synthesis of γ- and δ-Lactam M1 Positive Allosteric Modulators (PAMs): Convulsion and Cholinergic Toxicity of an M1-Selective PAM with Weak Agonist Activity” (J Med Chem, 2017)", "key": {"[1]": {"system": "Rattus norvegicus", "experiment": "Toxicity in rat assessed as unbound Cmax in plasma required to show convulsions at 45 mg/kg, po administered as single dose", "type": "organism-based", "conditions": "in vivo; call rule not given here"}, "[2]": {"biological_target": "T1, Muscarinic acetylcholine receptor M1 (Homo sapiens, UniProt P11229)", "T1 sequence (P11229 whole entry)": "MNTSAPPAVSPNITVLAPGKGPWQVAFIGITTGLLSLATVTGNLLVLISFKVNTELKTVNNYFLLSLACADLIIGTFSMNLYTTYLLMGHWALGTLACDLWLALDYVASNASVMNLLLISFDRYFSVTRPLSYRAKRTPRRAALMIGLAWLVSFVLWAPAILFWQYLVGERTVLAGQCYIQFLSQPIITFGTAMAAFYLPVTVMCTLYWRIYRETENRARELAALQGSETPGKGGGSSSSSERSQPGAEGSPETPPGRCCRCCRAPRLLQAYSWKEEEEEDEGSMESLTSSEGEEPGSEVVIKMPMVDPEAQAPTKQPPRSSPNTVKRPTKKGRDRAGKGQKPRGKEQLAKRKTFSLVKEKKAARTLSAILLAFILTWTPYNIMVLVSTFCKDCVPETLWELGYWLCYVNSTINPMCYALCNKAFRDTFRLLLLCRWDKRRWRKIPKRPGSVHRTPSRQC", "experiment": "Agonist activity at human muscarinic acetylcholine receptor M1 expressed in CHO cells assessed as increase in calcium mobilization incubated for 10 mins by Fluo-8-AM dye based FLIPR assay", "type": "cell-based", "procedure,_shortened": "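M1 FLIPR calcium mobilization run in agonist mode (compound added without the EC20 ACh used in PAM mode). Top concentration 10 μM. EC50 values are geometric means of at least three experiments.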"}, "[3]": {"system": "Canis familiaris", "experiment": "Unbound AUC (0 to 24 hrs) in dog plasma at 5 mg/kg, po administered as single dose using hydroxypropyl cellulose/docusate sodium formulation", "type": "ADME, organism-based, Canis lupus familiaris", "conditions": "in vivo", "procedure,_shortened": "(§1)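 Dogs given a single oral 5 mg/kg dose as a nanosuspension (hydroxypropyl cellulose SL, 0.05% docusate sodium in purified water), 1/sex. Unbound plasma Cmax and AUC determined, with clinical signs monitored at approximate hours postdose.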"}, "[4]": {"experiment": "Cholinergic toxicity in po dosed rat administered as single dose after 1 to 1.5 hrs post dose", "type": "organism-based", "conditions": "in vivo", "procedure,_shortened": "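Rat single oral dose escalation, 3/sex/dose. 1 and 5 mg/kg as a 0.5% methylcellulose suspension; 15 and 45 mg/kg as a nanosuspension (1.25% w/v hydroxypropyl cellulose SL, 0.05% docusate sodium in water).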"}, "[5]": {"experiment": "(§2) Ratio of unbound Cmax in rat brain assessed as convulsions at 45 mg/kg, po administered as single dose to unbound brain concentration for agonist activity at muscarinic acetylcholine receptor M1 in C57BL/6 mouse assessed as required to show 2 fold increase in IP1 accumulation in striatum at 1 to 10 mg/kg, sc", "type": "organism-based"}, "[6]": {"system": "Canis familiaris", "experiment": "Unbound Cmax in dog plasma at 5 mg/kg, po administered as single dose using hydroxypropyl cellulose/docusate sodium formulation", "type": "ADME, organism-based, Canis lupus familiaris", "conditions": "in vivo", "procedure,_shortened": "as §1"}, "[7]": {"system": "Rattus norvegicus", "experiment": "Toxicity in rat assessed as convulsions at 45 mg/kg, po administered as single dose after 1 to 6 hrs", "type": "organism-based", "conditions": "in vivo"}, "[8]": {"system": "Rattus norvegicus", "experiment": "Unbound AUC (0 to 24 hrs) in rat plasma at 1 mg/kg, po administered as single dose", "type": "ADME, organism-based", "conditions": "in vivo", "procedure,_shortened": "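Rats (3/sex/dose) dosed orally once, 1 or 5 mg/kg as a 0.5% methylcellulose suspension.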"}, "[9]": {"system": "Mus musculus", "experiment": "In vivo agonist activity at muscarinic acetylcholine receptor M1 in C57BL/6 mouse assessed as increase in IP1 accumulation in striatum at 1 to 10 mg/kg, sc measured after 2 hrs", "type": "organism-based", "procedure,_shortened": "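C57BL/6 mice dosed with compound or vehicle, then ex vivo striatal IP1 and free brain concentration (Cb,u) measured. Data points are individual mice.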"}, "[10]": {"system": "Canis familiaris", "experiment": "Toxicity in dog assessed as ataxia at 15 mg/kg, po administered as single dose using spray dried dispersion formulation after 0.8 hrs", "type": "organism-based, Canis lupus familiaris", "conditions": "in vivo", "procedure,_shortened": "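Dog single oral dose escalation: 1/sex at 5 mg/kg for each formulation; 1 female at 15 mg/kg. Spray-dried dispersion: 23% drug loading with 0.5% methylcellulose and 100 mM citrate buffer. Clinical signs timed in approximate hours postdose; unbound plasma Cmax.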"}, "[11]": {"experiment": "Selectivity ratio of EC50 for human muscarinic acetylcholine receptor M5 expressed in CHO cells to EC50 for human muscarinic acetylcholine receptor M1 expressed in CHO cells", "type": "ADME, cell-based"}, "[12]": {"system": "Plasma", "experiment": "Unbound plasma concentration in scopolamine-induced memory impairment Wistar rat model at 3.2 mg/kg, sc measured after 1.25 hrs by LC-MS/MS analysis", "type": "ADME, organism-based", "conditions": "in vivo", "procedure,_shortened": "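Rats from a satellite group of the scopolamine (0.32 mg/kg) Morris water maze study, N = 2/dose. Dosed sc as a solution in 20% hydroxypropyl β-cyclodextrin. Compound concentrations measured in plasma only at T = 1.25 h.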"}, "[13]": {"system": "Canis familiaris", "experiment": "Unbound Cmax in dog plasma at 15 mg/kg, po administered as single dose using spray dried dispersion formulation", "type": "ADME, organism-based, Canis lupus familiaris", "conditions": "in vivo"}, "[14]": {"experiment": "Unbound plasma concentration in dog at 0.5 mg/kg, po or 0.1 mg/kg, iv administered as single bolus dose", "type": "ADME, organism-based, Canis lupus familiaris", "procedure,_shortened": "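Dog PK: IV bolus given as a solution, 0.1 mg/kg in 20% HPBCD; oral dose given as a suspension, 0.5 mg/kg in 0.5% methylcellulose. Fraction unbound in plasma determined.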"}, "[15]": {"experiment": "as §2, with “in dog” for “in rat”, “at 15” for “at 45”", "type": "organism-based"}, "[16]": {"biological_target": "Muscarinic acetylcholine receptor M3 (Homo sapiens, UniProt P20309)", "sequence (P20309 whole entry)": "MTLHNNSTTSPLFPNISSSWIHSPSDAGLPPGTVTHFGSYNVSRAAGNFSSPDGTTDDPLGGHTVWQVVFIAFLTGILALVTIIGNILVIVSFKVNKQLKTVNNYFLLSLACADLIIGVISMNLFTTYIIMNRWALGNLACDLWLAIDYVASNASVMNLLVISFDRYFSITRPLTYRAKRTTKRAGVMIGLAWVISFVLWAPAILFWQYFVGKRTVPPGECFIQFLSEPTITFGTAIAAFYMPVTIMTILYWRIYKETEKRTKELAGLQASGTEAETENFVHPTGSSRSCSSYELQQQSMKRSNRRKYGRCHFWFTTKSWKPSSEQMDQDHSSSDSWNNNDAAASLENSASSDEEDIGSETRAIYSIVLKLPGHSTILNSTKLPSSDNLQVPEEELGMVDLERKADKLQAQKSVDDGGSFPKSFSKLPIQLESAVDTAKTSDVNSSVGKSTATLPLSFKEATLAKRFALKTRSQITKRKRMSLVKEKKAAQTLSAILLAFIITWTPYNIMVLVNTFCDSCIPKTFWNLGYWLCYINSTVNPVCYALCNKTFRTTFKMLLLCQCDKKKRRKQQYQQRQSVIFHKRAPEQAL", "experiment": "Agonist activity at human muscarinic acetylcholine receptor M3 expressed in CHO cells assessed as increase in calcium mobilization incubated for 10 mins by Fluo-8-AM dye based FLIPR assay", "type": "cell-based", "procedure,_shortened": "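Recombinant functional human M2–M5 assays, each run in agonist and PAM modes at concentrations up to 10 μM.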"}, "[17]": {"biological_target": "T1, Muscarinic acetylcholine receptor M1", "experiment": "Positive allosteric modulation of human muscarinic acetylcholine receptor M1 expressed in CHO cells assessed as increase in acetylcholine-induced calcium mobilization by measuring functional co-operativity with acetylcholine preincubated for 10 mins followed by acetylcholine addition by Fluo-8-AM dye based FLIPR assay", "type": "ADME, cell-based", "procedure,_shortened": "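In FLIPR calcium-mobilization data, ACh concentration–response curves with and without test compound were fitted with the Black/Leff operational model. α gives the change in receptor affinity for ACh, and β gives the change in efficacy, the functional cooperativity.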"}}, "note": "pEC50: −log10 of the molar value.", "data": [{"molecule": "Cc1cc2c(cc1Cc1ccc(-c3cocn3)cc1)C(=O)N([C@H]1CCOC[C@@H]1O)C2", "values": [{"measurement": "fCmax", "setting": "[1]", "value": 2310, "unit": "nM"}, {"measurement": "pEC50", "setting": "[2]", "value": "≤ 5.30"}, {"measurement": "fAUC", "setting": "[3]", "value": 3.37, "unit": "µM·h"}, {"measurement": "NOAEL", "setting": "[4]", "value": 15, "unit": "mg/kg"}, {"measurement": "selectivity ratio", "setting": "[5]", "value": 20}, {"measurement": "fCmax", "setting": "[6]", "value": 303, "unit": "nM"}, {"measurement": "Activity", "setting": "[7]", "value": "Toxic"}, {"measurement": "fAUC", "setting": "[8]", "value": 1048, "unit": "nM·h"}, {"measurement": "Activity", "setting": "[9]", "value": "Active"}, {"measurement": "Activity", "setting": "[10]", "value": "Toxic"}, {"measurement": "Ratio EC50", "setting": "[11]", "value": "> 200"}, {"measurement": "Cp(f)", "setting": "[12]", "value": 200, "unit": "nM"}, {"measurement": "fCmax", "setting": "[13]", "value": 1067, "unit": "nM"}, {"measurement": "fraction unbound", "setting": "[14]", "value": 0.059}, {"measurement": "selectivity ratio", "setting": "[15]", "value": 15}, {"measurement": "pEC50", "setting": "[16]", "value": "< 5.00"}, {"measurement": "log(activity)", "setting": "[17]", "value": 2.3}]}]}
